Drawing on ChEMBL document CHEMBL6177914, “Human microbiome derived synthetic antimicrobial peptides with activity against Gram-negative, Gram-positive, and antibiotic resistant bacteria” (RSC Med Chem, 2025), this text covers Retention_time, Activity and MIC for 12 compounds.

Data set [1] can be described thus: Retention time of compound by RP-HPLC analysis. It is filed as physicochemical. In outline:
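Analytical reversed-phase HPLC.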

Data set [2] deals with Listeria monocytogenes. The experiment in a line: Antibacterial activity against Listeria monocytogenes ATCC 15313 assessed as inhibition of bacterial growth incubated for 24 hrs by absorbance based microplate reader analysis. Format: functional. As to conditions: for MIC: read-out: MIC100. In outline: (§1)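 Broth microdilution. A single colony was grown 24 h in its recommended broth, then diluted 1:10 000 in the same medium. Peptide serial dilutions were added from DMSO stock at 4 µL per 196 µL inoculated medium. Plates were incubated aerobically or anaerobically as each pathogen requires, at 37 °C for 24 h, and OD600 was read. Duplicate wells; assay repeated five times independently.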

Data set [3] concerns Staphylococcus aureus. Kind of data set: Antibacterial activity against methicillin resistant Staphylococcus aureus BAA 2313 assessed as inhibition of bacterial growth incubated for 24 hrs by absorbance based microplate reader analysis. Format: functional. The method, boiled down:
as §1

Data set [4] has as its system Enterococcus faecium. The experiment in a line: Antibacterial activity against vancomycin resistant Enterococcus faecium BAA 2317 assessed as inhibition of bacterial growth incubated for 24 hrs by absorbance based microplate reader analysis. It is filed as functional. To be noted: for MIC: read-out: MIC100. The method, boiled down: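 Broth microdilution. A single colony was grown 24 h in its recommended broth, then diluted 1:10 000 in the same medium. Peptide serial dilutions were added from DMSO stock at 4 µL per 196 µL inoculated medium. Plates were incubated aerobically or anaerobically as each pathogen requires, at 37 °C for 24 h, and OD600 was read. MIC was the lowest concentration giving 100% growth inhibition. Duplicate wells; assay repeated five times independently.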

Data set [5] has as its system Escherichia coli. Kind of data set: Antibacterial activity against Escherichia coli ATCC 33694 assessed as inhibition of bacterial growth incubated for 24 hrs by absorbance based microplate reader analysis. It is filed as functional. In outline: (§2)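 Broth microdilution. An overnight single-colony culture in recommended broth was diluted 1:10 000, and peptide serial dilutions in DMSO were added (4 µL into 196 µL). Plates incubated 24 h at 37 °C, aerobic or anaerobic as required, then OD600 read. Inhibition was calculated against pathogen-only and blank wells.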

The subject of data set [6] is Pseudomonas aeruginosa. The experiment in a line: Antibacterial activity against Pseudomonas aeruginosa BAA 1744 assessed as inhibition of bacterial growth incubated for 24 hrs by absorbance based microplate reader analysis. Format: functional. The method, boiled down: as §2
Data set [7] has as its system Salmonella enterica. Kind of data set: Antibacterial activity against Salmonella enterica ATCC 13314 assessed as inhibition of bacterial growth incubated for 24 hrs by absorbance based microplate reader analysis. It is filed as functional. In outline:
as §2

The subject of data set [8] is Staphylococcus aureus. The experiment in a line: Bactericidal activity against Staphylococcus aureus ATCC 25923 assessed as inhibition of bacterial growth at MIC concentration incubated for 48 hrs by broth microdilution assay. It is filed as functional, organism-based. In outline: (§3)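 From broth-microdilution wells showing no growth, 10 µL was spotted onto agar and incubated 48 h at 37 °C. Plates were inspected for colonies. Fidaxomicin at 1 µM served as control.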
A general note: Broth dilution looks for growth in wells or tubes with falling amounts of substance.

The test system of data set [9] is Clostridioides difficile. Kind of data set: Bactericidal activity against Clostridium difficile ATCC 43602 assessed as inhibition of bacterial growth at MIC concentration incubated for 48 hrs by broth microdilution assay. Format: functional, organism-based. The method, boiled down: as §3
The subject of data set [10] is Listeria monocytogenes. Kind of data set: Bactericidal activity against Listeria monocytogenes ATCC 15313 assessed as inhibition of bacterial growth at MIC concentration incubated for 48 hrs by broth microdilution assay. Format: functional, organism-based. In outline:
as §3

The test system of data set [11] is Staphylococcus aureus. The experiment in a line: Bactericidal activity against methicillin resistant Staphylococcus aureus BAA 2313 assessed as inhibition of bacterial growth at MIC concentration incubated for 48 hrs by broth microdilution assay. It is filed as functional, organism-based. In outline:
(§4)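 Plates were incubated 48 h at 37 °C and examined for colonies. A fidaxomicin-treated culture at 1 µM served as the control.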

The subject of data set [12] is Enterococcus faecium. Kind of data set: Bactericidal activity against vancomycin resistant Enterococcus faecium BAA 2317 assessed as inhibition of bacterial growth at MIC concentration incubated for 48 hrs by broth microdilution assay. It is filed as functional, organism-based. In outline:
as §4

Data set [13] relates to Escherichia coli. Kind of data set: Bactericidal activity against Escherichia coli ATCC 33694 assessed as inhibition of bacterial growth at MIC concentration incubated for 48 hrs by broth microdilution assay. Format: functional, organism-based. In outline: as §3
Data set [14] has as its system Pseudomonas aeruginosa. The experiment in a line: Bactericidal activity against Pseudomonas aeruginosa BAA 1744 assessed as inhibition of bacterial growth at MIC concentration incubated for 48 hrs by broth microdilution assay. Format: functional, organism-based. In outline: as §3
The test system of data set [15] is Salmonella enterica. Kind of data set: Bactericidal activity against Salmonella enterica ATCC 13314 assessed as inhibition of bacterial growth at MIC concentration incubated for 48 hrs by broth microdilution assay. It is filed as functional, organism-based. The method, boiled down: as §3
Data set [16] concerns Clostridioides difficile. Kind of data set: Antibacterial activity against Clostridium difficile ATCC 43602 assessed as inhibition of bacterial growth incubated for 24 hrs by absorbance based microplate reader analysis. As to conditions: read-out: MIC100. It is filed as functional.
The test system of data set [17] is Caco-2. The experiment in a line: Anti-inflammatory activity in human Caco-2 cells infected with Clostridium difficile ATCC 43602 assessed as reduction in TNFalpha level at MIC concentration by ELISA relative to control. Format: functional. More on the design: scale not given: the % may be the effect or the level left. The method, boiled down:
(§5)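 Caco-2 cells grown in DMEM + 10% FBS, 37 °C, 5% CO2, to 90% confluence, then seeded 30 000 cells/well and held 24 h. C. difficile was grown overnight anaerobically in meat broth, washed in PBS, and 1 µL of 0.5 OD600 culture added per 300 µL medium. […] Cytokine in supernatant measured by ELISA; three independent replicates.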
(In general: In an ELISA, binding on a coated surface is turned into a signal by an enzyme label.)

In data set [18] the test system is Caco-2. Kind of data set: Anti-inflammatory activity in human Caco-2 cells infected with Clostridium difficile ATCC 43602 assessed as reduction in IL-6 level at MIC concentration by ELISA relative to control. Further details: scale not given: the % may be the effect or the level left. Format: functional. The method, boiled down: as §5

Values after ≈ are worked out from the molar mass of the structure shown. Active and inactive are the calls of the source. The rule behind the calls is not given here.

For `CC[C@H](C)[C@H](NC(=O)[C@H](C)NC(=O)[C@H](C)NC(=O)[C@@H](N)C(C)C)C(=O)N[C@@H](CC(C)C)C(=O)NCC(=O)N[C@@H](Cc1ccccc1)C(=O)N[C@@H](CC(C)C)C(=O)N[C@@H](C)C(=O)N[C@H](C(N)=O)[C@@H](C)O`, the Retention_time in data set [1] worked out at 14.9 min.
For the compound `CC[C@H](C)[C@H](NC(=O)[C@H](C)NC(=O)[C@H](C)NC(=O)[C@@H](N)C(C)C)C(=O)N[C@@H](CC(C)C)C(=O)NCC(=O)N[C@@H](Cc1ccccc1)C(=O)N[C@@H](CC(C)C)C(=O)N[C@@H](C)C(=O)N[C@@H](C(N)=O)[C@H](C)O`, the result in data set [2], in [3], in [4], in data set [5], in [6] and in [7] was inactive. The outcome in data set [8], in data set [9], in data set [10], in data set [11], in [12] and in data set [13] was Active. Also, the outcome in data set [14] and in data set [15] was Active.
On to `O=C(O)c1cn(C2CC2)c2cc(N3CCNCC3)c(F)cc2c1=O` [CIPROFLOXACIN], for which, in [4], the MIC amounted to 4 µM (≈ 1.33 µg/mL).
As to `CCc1c(Cl)c(O)c(Cl)c(O)c1C(=O)O[C@H]1[C@H](O)[C@H](OC)[C@H](OC/C2=C\C=C\C[C@H](O)/C(C)=C/[C@H](CC)[C@@H](O[C@@H]3OC(C)(C)[C@@H](OC(=O)C(C)C)[C@H](O)[C@@H]3O)/C(C)=C/C(C)=C/C[C@@H]([C@@H](C)O)OC2=O)O[C@@H]1C` [FIDAXOMICIN], the MIC turned out to be 1 µM (≈ 1.06 µg/mL) in data set [16], 1 µM (≈ 1.06 µg/mL) in data set [2] and 2 µM (≈ 2.12 µg/mL) in [4].
In [1], H-DAWNHADELV-NH2 had a Retention_time of 15.95 min. The outcome in [2], in data set [4], in data set [5], in data set [6] and in data set [7] was inactive. Besides, the outcome in [8], in data set [9], in data set [10], in data set [11], in data set [12] and in [13] was Active. Besides, the outcome in data set [14] and in data set [15] was Active. Moreover, the Activity in data set [17] turned out to be 0%.
Regarding H-HADELVAGVKQ-NH2, in [1], the Retention_time is 9.41 min. Moreover, the outcome in [5], in [6] and in data set [7] was inactive. The result in data set [8], in data set [9], in data set [10], in data set [11], in data set [12] and in data set [13] was Active. For the same compound, the outcome in [14] and in [15] was Active.
For H-IGPLVIPVAAIL-NH2, the Retention_time in data set [1] is reported as 15.83 min. In addition, the MIC stood at 1.8 µM in data set [16] and 1.5 µM in [4]. Moreover, the result in data set [5], in data set [6] and in data set [7] was inactive. Further, the outcome in data set [8], in data set [9], in [10], in data set [11], in [12] and in data set [13] was Active. Moreover, the result in data set [14] and in data set [15] was Active. Besides, the Activity in data set [18] came to 25%.
H-KISGGIGPLV-NH2 gave a Retention_time in [1] of 17.32 min. In addition, the result in data set [2], in [3], in data set [4], in data set [5], in [6] and in data set [7] was inactive. For the same compound, the result in data set [8], in data set [9], in data set [10], in data set [11], in [12] and in data set [13] was Active. The outcome in [14] and in [15] was Active.
The compound H-KLNEVELSKISGG-NH2 showed a Retention_time in data set [1] of 14.98 min. Also, the MIC in data set [2] worked out at 2.6 µM. Further, the outcome in data set [5], in data set [6] and in data set [7] was inactive. The result in [8], in data set [9], in data set [10], in [11], in data set [12] and in [13] was Active. The outcome in data set [14] and in data set [15] was Active.
As for H-LSKISG-NH2, the Retention_time in data set [1] came out at 9.94 min. The outcome in data set [3], in data set [4], in data set [5], in [6] and in data set [7] was inactive. Moreover, the outcome in data set [8], in [9], in [10], in [11], in data set [12] and in [13] was Active. For the same compound, the result in data set [14] and in data set [15] was Active.
Compound H-LSKISGGIGP-NH2 had a Retention_time in data set [1] of 13.63 min. Besides, the outcome in [3], in [4], in data set [5], in data set [6] and in data set [7] was inactive. The outcome in [8], in data set [9], in data set [10], in [11], in data set [12] and in data set [13] was Active. The result in data set [14] and in data set [15] was Active.
H-MNKLNEVELSKI-NH2 gave a Retention_time in data set [1] of 11.81 min. Besides, the result in data set [3], in data set [4], in data set [5], in data set [6] and in data set [7] was inactive. Besides, the outcome in [8], in [9], in data set [10], in [11], in [12] and in data set [13] was Active. Also, the outcome in data set [14] and in data set [15] was Active.
